What is called Ki is a measure of affinity in units of concentration, obtained from inhibition or displacement. In general, Vmax refers to the top rate of the reaction or transport when substrate is in excess. As usually defined, the microsomal CLint is a measure of how fast metabolising enzymes remove a compound, apart from limits set by blood flow. By IC50 is commonly meant the concentration that gives 50% inhibition.

These results are taken from publication PMC7396963 (Journal of pharmaceutical and biomedical analysis, 2018).

Read-outs that look alike come from different tables or passages of the source.

Data set [1] is described as follows: Glucuronidation kinetics of NBIF in HLM. It is filed as in vitro ADME, human. In outline:
(§1)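 Incubation in 50 mM Tris-HCl (pH 7.4) with 4.0 mM MgCl2, 22 μg/mL alamethicin, 4.4 mM saccharolactone and 3.5 mM UDPGA. Enzyme source is recombinant UGT or pooled liver or intestinal microsomes, as the line states. Test compound 0.16–80 μM, 1 h. Ice-cold acetonitrile stop, centrifugation, UHPLC/Q-TOF-MS semi-quantification of glucuronides. Minus-UDPGA control. Triplicate. Michaelis-Menten or substrate-inhibition model chosen by Eadie-Hofstee plot; CLint = Vmax/Km.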

Data set [2] in a line: Glucuronidation kinetics of NBIF in HIM. Particulars: glucuronide formation from NBIF, UDPGA-supplemented HIM. It is filed as in vitro ADME, human. In outline: as §1
The next data set concerns the target T1, UGT1A1 (Homo sapiens, UniProt P22309).
T1 sequence (P22309 26-533): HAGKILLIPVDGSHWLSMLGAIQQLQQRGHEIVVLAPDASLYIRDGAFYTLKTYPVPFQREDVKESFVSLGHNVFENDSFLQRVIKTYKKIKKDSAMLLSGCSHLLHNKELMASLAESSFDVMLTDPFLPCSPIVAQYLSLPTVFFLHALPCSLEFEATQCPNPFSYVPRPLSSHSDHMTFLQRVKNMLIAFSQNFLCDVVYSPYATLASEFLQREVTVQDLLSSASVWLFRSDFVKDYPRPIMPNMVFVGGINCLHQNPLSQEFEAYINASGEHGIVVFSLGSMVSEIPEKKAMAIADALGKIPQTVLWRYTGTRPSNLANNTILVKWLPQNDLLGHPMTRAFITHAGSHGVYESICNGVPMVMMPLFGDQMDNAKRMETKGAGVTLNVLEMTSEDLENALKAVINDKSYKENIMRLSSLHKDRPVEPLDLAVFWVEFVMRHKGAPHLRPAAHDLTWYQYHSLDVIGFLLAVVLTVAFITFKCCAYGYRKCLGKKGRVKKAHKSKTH
The experiment in a line: Glucuronidation kinetics of NBIF by recombinant UGT1A1. It is filed as in vitro ADME. The following applies: glucuronide formation from NBIF. In outline: as §1

The target of a further data set is T2, UGT1A7 (Homo sapiens, UniProt Q9HAW7).
T2 sequence (Q9HAW7 26-530): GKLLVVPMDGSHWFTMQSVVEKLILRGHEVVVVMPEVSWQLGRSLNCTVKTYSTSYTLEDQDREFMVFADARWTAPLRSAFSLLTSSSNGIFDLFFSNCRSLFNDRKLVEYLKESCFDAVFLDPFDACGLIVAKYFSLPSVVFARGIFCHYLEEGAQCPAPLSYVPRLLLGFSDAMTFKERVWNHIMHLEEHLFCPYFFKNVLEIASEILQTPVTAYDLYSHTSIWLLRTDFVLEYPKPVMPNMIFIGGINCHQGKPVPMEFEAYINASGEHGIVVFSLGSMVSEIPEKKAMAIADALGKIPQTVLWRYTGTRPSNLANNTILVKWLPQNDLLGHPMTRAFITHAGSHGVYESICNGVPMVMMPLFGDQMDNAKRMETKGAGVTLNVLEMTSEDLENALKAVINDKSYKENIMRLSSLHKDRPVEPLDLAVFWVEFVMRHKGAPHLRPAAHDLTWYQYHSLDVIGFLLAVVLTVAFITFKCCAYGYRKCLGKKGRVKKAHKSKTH
In words: Glucuronidation kinetics of NBIF by recombinant UGT1A7. It is filed as in vitro ADME. Particulars: glucuronide formation from NBIF. The method in brief:
as §1

A further data set has as its target T3, UGT1A8 (Homo sapiens, UniProt Q9HAW9).
T3 sequence (Q9HAW9 26-530): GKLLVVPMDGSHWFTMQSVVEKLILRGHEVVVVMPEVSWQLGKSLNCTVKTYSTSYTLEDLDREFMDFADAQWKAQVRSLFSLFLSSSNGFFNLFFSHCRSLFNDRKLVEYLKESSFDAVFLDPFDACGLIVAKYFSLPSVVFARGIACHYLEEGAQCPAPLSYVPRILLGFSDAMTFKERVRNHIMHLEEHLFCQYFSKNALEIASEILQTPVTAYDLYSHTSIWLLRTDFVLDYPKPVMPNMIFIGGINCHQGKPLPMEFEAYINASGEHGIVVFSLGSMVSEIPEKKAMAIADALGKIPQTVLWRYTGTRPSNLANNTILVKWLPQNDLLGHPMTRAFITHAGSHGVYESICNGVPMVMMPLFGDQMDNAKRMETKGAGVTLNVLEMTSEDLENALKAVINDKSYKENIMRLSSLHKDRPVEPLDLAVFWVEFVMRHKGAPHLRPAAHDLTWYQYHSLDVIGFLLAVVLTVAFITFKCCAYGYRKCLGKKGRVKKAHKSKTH
In words: Glucuronidation kinetics of NBIF by recombinant UGT1A8. It is filed as in vitro ADME. The following applies: glucuronide formation from NBIF. The method in brief: as §1

The target of a further data set is T4, UGT1A9 (Homo sapiens, UniProt O60656).
T4 sequence (O60656 26-530): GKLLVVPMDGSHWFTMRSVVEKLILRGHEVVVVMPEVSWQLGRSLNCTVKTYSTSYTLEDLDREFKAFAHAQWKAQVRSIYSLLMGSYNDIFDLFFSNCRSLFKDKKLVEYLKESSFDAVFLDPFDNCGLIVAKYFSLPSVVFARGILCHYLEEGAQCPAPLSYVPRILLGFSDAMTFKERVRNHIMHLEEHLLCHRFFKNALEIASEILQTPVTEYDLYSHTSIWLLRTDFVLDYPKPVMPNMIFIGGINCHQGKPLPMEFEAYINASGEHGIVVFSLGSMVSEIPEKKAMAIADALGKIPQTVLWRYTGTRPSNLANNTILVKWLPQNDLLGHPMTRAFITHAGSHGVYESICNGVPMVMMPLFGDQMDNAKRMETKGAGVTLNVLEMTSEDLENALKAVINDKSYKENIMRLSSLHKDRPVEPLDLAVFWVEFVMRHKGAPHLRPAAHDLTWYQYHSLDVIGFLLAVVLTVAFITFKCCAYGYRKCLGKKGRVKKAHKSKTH
The experiment in a line: Glucuronidation kinetics of NBIF by recombinant UGT1A9. Particulars: for Vmax: glucuronide formation from NBIF, recombinant UGT1A9. It is filed as in vitro ADME. The method in brief: as §1

Data set [3] in a line: Glucuronidation kinetics of NBIF in MkLM. The class given is in vitro ADME, monkeys. The following applies: glucuronide formation from NBIF, UDPGA-supplemented MkLM. In outline:
as §1

The nature of data set [4]: Glucuronidation kinetics of NBIF in RLM. It is filed as in vitro ADME, rats. Particulars: glucuronide formation from NBIF, UDPGA-supplemented RLM. The method in brief: as §1
Data set [5] can be described thus: Glucuronidation kinetics of NBIF in MLM. It is filed as in vitro ADME, mice. The following applies: glucuronide formation from NBIF, UDPGA-supplemented MLM. The method in brief: as §1
Data set [6] is described as follows: Glucuronidation kinetics of NBIF in DLM. The following applies: glucuronide formation from NBIF, UDPGA-supplemented DLM. It is filed as in vitro ADME, dogs. The method in brief:
as §1

Data set [7] is described as follows: Glucuronidation kinetics of NBIF in RaLM. The class given is in vitro ADME, rabbits. Particulars: glucuronide formation from NBIF, UDPGA-supplemented RaLM. The method in brief: as §1
Data set [8] is described as follows: Species difference analysis of NBIF metabolism. Particulars: CLint, HLM versus animal liver microsomes. The class given is in vitro ADME. In outline: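 CLint values (Vmax/Km from model fits) for oxidation and glucuronidation come from pooled human liver microsomes and from monkey, rat, mouse, dog and rabbit liver microsomes. Each was incubated with test compound at 0.16–80 μM, using NADPH-supplemented oxidation or UDPGA/alamethicin glucuronidation conditions. Metabolites were measured by UHPLC/Q-TOF-MS in triplicate.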
For orientation: Liver microsomes are vesicles of endoplasmic reticulum, rich in cytochrome P450 enzymes.

The subject of a further data set is platelet aggregation. Particulars: inhibition of platelet aggregation; cited from earlier work.
The target of another data set is α-glucosidase. Particulars: α-glucosidase inhibitory activities; cited from earlier work.
For data set [9], the system named is UDP-glucuronosyltransferase 1A1 (UGT1A1). The following applies: inhibitory effect on UGT1A1; cited from earlier work.
For data set [10] the following is noted: inhibitory effect on HLM; cited from earlier work.
The next data set concerns the target human carboxylesterase 2. Particulars: cited from earlier work.
The target in data set [11] is human monoamine oxidase-A. Particulars: cited from earlier work.
Data set [12] addresses human monoamine oxidase-B. The following applies: cited from earlier work.
The conditions of data set [13]: glucuronidation; cited from earlier work.
For data set [14] the following is noted: glucuronidation; cited from earlier work. This is another data set of the same source.
Where [15] appears, read: glucuronide formation from NBIF, UDPGA-supplemented HLM.

For `CC(C)=CCc1cc(-c2coc3cc(O[C@@H]4O[C@H](C(=O)O)[C@@H](O)[C@H](O)[C@H]4O)ccc3c2=O)ccc1O` [G1, NBIF-7-O-glucuronide], the inhibition constant (Ki) in [1] (setting [15]) came to 48.45 ± 13.86 µM; on UGT1A1, 291.1 ± 100.1 µM; on UGT1A7 it was 61.82 ± 13.5 µM; in data set [4], 24.73 ± 4.75 µM; in data set [5], 38.19 ± 10.18 µM. Further, the Vmax in [1] (setting [15]) is on record as 1788.0 ± 203.6 pmol/min/mg; in [2], 409.3 ± 18.9 pmol/min/mg; at UGT1A1, 912.4 ± 49.36 pmol/min/mg; on UGT1A7 it was 11.93 ± 0.55 pmol/min/mg; on UGT1A8, 419.1 ± 18.69 pmol/min/mg; on UGT1A9 it was 70.01 ± 1.37 pmol/min/mg. For the same compound, the Vmax in data set [3] is 4129.0 ± 182.8 pmol/min/mg; in [4] it was 2490.0 ± 249.5 pmol/min/mg; in data set [5] it was 3589.0 ± 432.9 pmol/min/mg; in [6], 1807.0 ± 48.14 pmol/min/mg; in data set [7], 3006.0 ± 103.8 pmol/min/mg.
In the case of `CC(C)=CCc1cc(-c2coc3cc(O)ccc3c2=O)ccc1O[C@@H]1O[C@H](C(=O)O)[C@@H](O)[C@H](O)[C@H]1O` [G2, NBIF-4′-O-glucuronide], the Vmax is reported as 919.1 ± 20.23 pmol/min/mg in data set [1] (setting [15]); 8655.0 ± 1021.0 pmol/min/mg in data set [2]; 48.33 ± 1.59 pmol/min/mg at UGT1A1; 135.3 ± 4.36 pmol/min/mg on UGT1A7; 147.0 ± 6.84 pmol/min/mg on UGT1A8; 805.9 ± 17.46 pmol/min/mg at UGT1A9. For the same compound, the Vmax is 7072.0 ± 228.4 pmol/min/mg in [3]; 826.6 ± 99.48 pmol/min/mg in data set [4]; 3878.0 ± 563.1 pmol/min/mg in [5]; 3363.0 ± 85.47 pmol/min/mg in data set [6]; 3411.0 ± 155.5 pmol/min/mg in data set [7]. Further, the Ki in [2] came out at 33.32 ± 7.95 µM; at UGT1A1 it was 401.2 ± 135.7 µM; at UGT1A7 it was 154.5 ± 44.85 µM; in data set [4], 9.09 ± 1.82 µM; in [5], 31.68 ± 9.16 µM.
Consider `CC(C)=CCc1cc(-c2coc3cc(O)ccc3c2=O)ccc1O` [NBIF, Neobavaisoflavone], for which the microsomal CLint is 60 to 949 µL/min/mg in data set [1] (human, human liver microsomes (HLM) and HIM, pH 7.4); 1070 µL/min/mg at UGT1A9 (human, recombinant UGT1A9, pH 7.4). In addition, the “species differences in glucuronidation” value in data set [8] is recorded as “approximately 2.3 fold”. In addition, the “species differences in the phase I metabolism” value in [8] was “approximately 16.1 fold”. Moreover, the half-inhibitory concentration (IC50) was 2.5 µM with platelet aggregation; 27.7 µM at α-glucosidase; 2.42 µM in data set [9]; 2.25 µM in [10]; 6.39 µM on human carboxylesterase 2; 66.5 µM in data set [11]. In data set [12], the IC50 was 77.3 µM.
Turning to `COc1ccc(-c2oc3c(CC=C(C)C)c(O)cc(O)c3c(=O)c2O)cc1` [icaritin], the CLint values result in [13] is recorded as “more than 270 μL/min/mg”.
As to `COc1ccc(-c2oc3c(CCC(C)(C)O)c(O)cc(O)c3c(=O)c2O)cc1` [wushanicaritin], the CLint values in data set [14] was over 160 µL/min/mg.
